Test results taken from ChEMBL document CHEMBL3351575, “Halogenated diarylacetylenes repress c-myc expression in cancer cells” (Bioorg Med Chem Lett, 2014).
Active and inactive are the calls of the source. No cut-off for these calls is given here.

How the values were obtained:
Assay type in all cases: functional, cell-based
LS174T [1] = experiment: Induction of p21([…]/Cip1) expression in human LS 174T cells at 1 uM after 36 hrs by Western blotting analysis
In short: (§1)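 LS174T colon cancer cells exposed to each diarylacetylene at 1 μM for 36 h, alongside a DMSO vehicle control and a reference compound; cell lysates then probed by western blot, with β-tubulin as the loading control.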

LS174T [2] = experiment: Inhibition of c-myc expression in human LS 174T cells at 1 uM after 36 hrs by Western blotting analysis; in short: as §1
[3] = Antiproliferative activity against human LS 174T cells after 4 days by Vi-Cell cell viability analyzer; conditions: LS174T, 96 h

Structure (SMILES) | Activity (LS174T [1]) | inhibition (LS174T [2]) | IC50 [3]
CN(C)c1ccc(C#Cc2c(F)cccc2F)cc1 | Active | Active | 23 nM
CN(C)c1ccc(C#Cc2ccc(F)c(F)c2)cc1 | Active | Active | > 3000 nM
CN(C)c1ccc(C#Cc2ccc(F)cc2)cc1 | Active | Active | > 3000 nM
CN(C)c1ccc(C#Cc2c(F)cccc2Cl)cc1 | Active | Active | 19 nM
CN(C)c1ccc(C#Cc2ccccc2Cl)cc1 | Active | Active | 31 nM
CNc1ccc(C#Cc2c(F)cccc2F)cc1 | Active | Active | 23 nM
CN(C)c1ccc(C#Cc2cccc(F)c2)cc1 | Active | Active | > 3000 nM
CN(C)c1ccc(/C=C/c2c(F)cccc2F)cc1 | Active | Active | 59 nM
CN(C)c1ccc(C#Cc2cccc(F)c2F)cc1 | – | – | 119 nM
CN(C)c1ccc(C#Cc2ccc(F)cc2F)cc1 | – | – | 56 nM
CN(C)c1ccc(C#Cc2ccccc2F)cc1 | Active | Active | 39 nM
CN(C)c1ccc(C#Cc2cc(F)ccc2F)cc1 | – | – | 55 nM
CN(C)c1ccc(C#Cc2ccccc2)cc1 | Active | Active | > 3000 nM
Nc1ccc(C#Cc2c(F)cccc2F)cc1 | – | – | 55 nM
CN(C)c1ccc(C#Cc2c(Cl)cccc2Cl)cc1 | Active | Active | 52 nM
CN(C)c1ccc(C#Cc2cc(F)cc(F)c2)cc1 | – | – | > 3000 nM
